Data on two compounds can be found in ChEMBL document CHEMBL1275536, “Efficacy of single-dose liposomal amphotericin B or micafungin prophylaxis in a neutropenic murine model of invasive pulmonary aspergillosis” (2008).

Assay [1] has as its system Aspergillus fumigatus. The assay is described as follows: Antifungal activity against Aspergillus fumigatus 293 by broth-microdilution. The class given is functional. Conditions: read-out: MEC. Put shortly:
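Broth microdilution following CLSI (NCCLS) approved standard M38-A. Amphotericin B read as MIC; micafungin read as minimum effective concentration.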

Assay [2] concerns Aspergillus fumigatus. The assay can be described thus: Antifungal activity against Aspergillus fumigatus 293 by Etest. In kind it is functional. Put shortly: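 Susceptibility of A. fumigatus 293 by Etest. Amphotericin B read as MIC; micafungin read as minimum effective concentration.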
Assay [3] has as its system Aspergillus fumigatus. The assay is described as follows: Antifungal activity against Aspergillus fumigatus 293 infected in neutropenic BALB/c mouse lung assessed as swollen dysmorphic hyphal clusters at 10 mg/kg, ip administered as single dose 24 hrs before infection by light microscopy. The class given is functional, organism-based. The arrangement: dose 10 mg/kg. Put shortly:
(§1)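 Repeat experiments in the neutropenic intranasal-challenge model, five mice per dose, single i.p. dose 24 h pre-infection. Day +7 lungs fixed in 10% formaldehyde and stained with Grocott methenamine silver. Hyphal morphology and density assessed by light microscopy at ×100 and ×400.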

For assay [4], the system named is Aspergillus fumigatus. The assay is described as follows: Antifungal activity against Aspergillus fumigatus 293 infected in neutropenic BALB/c mouse lung assessed as swollen dysmorphic hyphal clusters at 20 mg/kg, ip administered as single dose 24 hrs before infection by light microscopy. In kind it is functional, organism-based. The arrangement: dose 20 mg/kg. The method in brief: as §1

The test system of assay [5] is Aspergillus fumigatus. The assay can be described thus: Antifungal activity against Aspergillus fumigatus 293 infected in neutropenic BALB/c mouse assessed as mouse survival at 5 mg/kg, ip administered as single dose 24 hrs prior to infection measured after 7 days relative to untreated control. The class given is functional. The settings on record: route intraperitoneal. Put shortly:
(§2)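 Female BALB/c mice, 8 weeks old, 18-22 g. Neutropenia by cyclophosphamide 150 mg/kg i.p. on days −4, −1 and +3, plus cortisone acetate 250 mg/kg i.p. on day −1. Under isoflurane, 2.5 × 10^6 conidia given intranasally. Drug diluted in D5W, given once i.p. 24 h pre-infection; D5W controls; n = 20/group. Morbidity monitored 7 days; log-rank test.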

For assay [6], the system named is Aspergillus fumigatus. The assay can be described thus: Antifungal activity against Aspergillus fumigatus 293 infected in neutropenic BALB/c mouse assessed as mouse survival at 20 mg/kg, ip administered as single dose 24 hrs before infection measured after 7 days relative to untreated control. In kind it is functional. Conditions: route intraperitoneal. Put shortly:
as §2

Assay [7] concerns Aspergillus fumigatus. The assay is described as follows: Antifungal activity against Aspergillus fumigatus 293 infected in neutropenic BALB/c mouse lung assessed as log reduction in fungal burden at 5 mg/kg, ip administered as single dose 24 hrs before infection. In kind it is functional. Conditions: route intraperitoneal. The method in brief: (§3)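 Same neutropenic BALB/c intranasal-challenge model; single i.p. dose in D5W given 24 h pre-infection; D5W controls. Lungs from 10-20 mice/group taken at day +7, or earlier at moribund euthanasia. A. fumigatus DNA quantified by real-time PCR as conidial equivalents; reduction expressed as log10 of median versus control.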

The test system of assay [8] is Aspergillus fumigatus. The assay is described as follows: Antifungal activity against Aspergillus fumigatus 293 infected in neutropenic BALB/c mouse lung assessed as log reduction in fungal burden at 10 mg/kg, ip administered as single dose 24 hrs before infection. In kind it is functional. Conditions: route intraperitoneal. The method in brief:
as §3

Assay [9] has as its system Aspergillus fumigatus. The assay can be described thus: Antifungal activity against Aspergillus fumigatus 293 infected in neutropenic BALB/c mouse lung assessed as log reduction in fungal burden at 20 mg/kg, ip administered as single dose 24 hrs before infection. The settings on record: route intraperitoneal. The class given is functional. The method in brief: as §3

The source made the active and inactive calls. No cut-off for these calls is given here. Starred links: 1 amine or outer side, 2 acyl side, 3 side chain; linkers in the order of their positions; H or OH if unused. Positions of bridges follow the written chain, without caps; N, C: chain ends. Non-standard residues stand in square brackets, D forms with d. Residues, ends and D or L forms follow the SMILES beside them. *: point of attachment. hTyr(3S-OH,4S-OH,3'-OSO3H) = N[C@H](C(=O)O)[C@H](O)[C@@H](O)c1ccc(O)c(OS(=O)(=O)O)c1; Orn(4R-OH,5R-OH) = O=C([C@H](C[C@@H](O)[C@@H](O)N[*:3])N[*:1])[*:2]; Pro(3S-OH,4S-Me) = C[C@H]1CN[C@H](C(=O)O)[C@H]1O; X1 = CCCCCOc1ccc(-c2cc(-c3ccc(C(=O)*)cc3)no2)cc1; Gln(3R-OH) = NC(=O)C[C@@H](O)[C@H](N)C(=O)O; Hyp = O=C(O)[C@@H]1C[C@@H](O)CN1

Consider `C[C@@H]1[C@H](O)[C@@H](C)/C=C/C=C/C=C/C=C/C=C/C=C/C=C/[C@H](O[C@@H]2O[C@H](C)[C@@H](O)[C@H](N)[C@@H]2O)C[C@@H]2O[C@](O)(C[C@@H](O)C[C@@H](O)[C@H](O)CC[C@@H](O)C[C@@H](O)CC(=O)O[C@H]1C)C[C@H](O)[C@H]2C(=O)O` [AMPHOTERICIN B], for which, in the assay with Aspergillus fumigatus [1], the minimal effective concentration worked out at 0.25 µg/mL.

Regarding `CCCCCOc1ccc(-c2cc(-c3ccc(C(=O)N[C@H]4C[C@@H](O)[C@@H](O)NC(=O)[C@@H]5[C@@H](O)[C@@H](C)CN5C(=O)[C@H]([C@H](O)CC(N)=O)NC(=O)[C@H]([C@H](O)[C@@H](O)c5ccc(O)c(OS(=O)(=O)O)c5)NC(=O)[C@@H]5C[C@@H](O)CN5C(=O)[C@H]([C@@H](C)O)NC4=O)cc3)no2)cc1` [MICAFUNGIN] (X1-[Orn(4R-OH,5R-OH)]T[Hyp][hTyr(3S-OH,4S-OH,3'-OSO3H)][Gln(3R-OH)][Pro(3S-OH,4S-Me)]; lactam 1-C), in the assay with Aspergillus fumigatus [1], the minimal effective concentration turned out to be 0.25 µg/mL. Besides, the MEC in the assay with Aspergillus fumigatus [2] stood at 0.25 µg/mL. Moreover, the outcome in the assay on Aspergillus fumigatus [3] and in the assay on Aspergillus fumigatus [4] was Active. Also, the Activity in the assay on Aspergillus fumigatus [5] and with Aspergillus fumigatus [6] was 55% each time. Further, the results for the FC with Aspergillus fumigatus [7], with Aspergillus fumigatus [8] and with Aspergillus fumigatus [9] were 1.3, 1.3 and 0.7, respectively.
